Calls of active or inactive are those of the source. No cut-off for these calls is given here.
Legend:
Jurkat [1] = test: Growth inhibition of human Jurkat cells at 50 uM by Trypan blue dye exclusion method; type: functional, cell-based
Jurkat [2] = test: Induction of apoptosis in human Jurkat cells assessed as viable cells at 50 uM after 48 hrs by flow cytometry relative to control; type: functional; conditions: read-out: Activity
Summary of the method: (§1)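 Jurkat T-cell leukemia cells treated 48 h with test agents at 50 μM (podophyllotoxin reference at 5 μM). Flow cytometric annexin-V/propidium iodide staining scored % apoptotic cells and % live cells, each relative to DMSO control. Two independent experiments, each in 3 replicates; mean ± SD.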

HeLa = test: Antiproliferative activity against human HeLa cells after 48 hrs by MTT assay relative to control; type: functional, cell-based
Summary of the method: (§2)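 Cells (HeLa cervical or MCF7/AZ breast adenocarcinoma) exposed to test agents 48 h; mixtures at final 100 μM, individual isomers at final 100, 50 and 5 μM. Viability read by MTT (mitochondrial dehydrogenase activity), expressed as % remaining viability vs DMSO control. Two independent experiments, each in 4 replicates; mean ± SD.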

MCF7/AZ = test: Antiproliferative activity against human MCF7/AZ cells after 48 hrs by MTT assay relative to control; type: functional, cell-based; summary of the method: as §2
Jurkat [3] = test: Induction of apoptosis in human Jurkat cells after 48 hrs at 50 uM by flow cytometry relative to control; type: functional; summary of the method: as §1
Jurkat [4] = test: Growth inhibition of human Jurkat cells assessed as decrease in cell count at 50 uM by Trypan blue dye exclusion method; type: functional, cell-based
Jurkat [5] = test: Induction of apoptosis in human Jurkat cells assessed as viable cells at 5 uM after 48 hrs by flow cytometry relative to control; type: functional; conditions: read-out: Activity
Summary of the method: (§3)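 Jurkat human T-cell leukemia cells were exposed to compound for 48 h and then stained with annexin-V/propidium iodide for flow cytometry. Apoptotic and live cell percentages are expressed relative to a DMSO control. Values are mean ± SD from two independent experiments, each run in 3 replicates.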

Jurkat [6] = test: Induction of apoptosis in human Jurkat cells after 48 hrs at 5 uM by flow cytometry relative to control; type: functional; summary of the method: as §3

Cc1ccc(S(=O)(=O)N2C(N)=C(C#N)[C@@H](c3ccccc3)[C@@H]2C(=O)c2ccc(Br)cc2)cc1 (relative stereo)
Activity (Jurkat [1]): Active
viability at 50 µM (Jurkat [2]): 96%
Activity (HeLa): Active
Activity (MCF7/AZ): Active
Activity (Jurkat [3]): 3%

Cc1ccc(S(=O)(=O)N2C(N)=C(C#N)[C@@H](c3ccccc3)[C@H]2C(=O)c2ccc(Br)cc2)cc1 (relative stereo)
viability at 50 µM (Jurkat [2]): 56%
Activity (HeLa): Active
Activity (MCF7/AZ): Active
Activity (Jurkat [3]): 30%
Activity (Jurkat [4]): Active

COc1ccc(S(=O)(=O)N2C(N)=C(C#N)[C@@H](c3ccccc3)[C@H]2C(=O)c2ccc(Br)cc2)cc1 (relative stereo)
Activity (HeLa): Active
Activity (MCF7/AZ): Active

COc1cc([C@@H]2c3cc4c(cc3[C@H](O)[C@H]3COC(=O)[C@H]23)OCO4)cc(OC)c1OC [PODOFILOX]
viability at 5 µM (Jurkat [5]): 22%
Activity (Jurkat [6]): 63%

COc1ccc(S(=O)(=O)N2C(N)=C(C#N)[C@@H](c3ccccc3)[C@@H]2C(=O)c2ccc(Br)cc2)cc1 (relative stereo)
Activity (HeLa): Active
Activity (MCF7/AZ): Active

Source: ChEMBL document CHEMBL1143867, “Novel three-component synthesis and antiproliferative properties of diversely functionalized pyrrolines” (2008)
